In ChEMBL document CHEMBL4425098, “Thiolactomycin-Based Inhibitors of Bacterial β-Ketoacyl-ACP Synthases with in Vivo Activity” (J Med Chem, 2016):
Converted amounts (≈) assume the structure as drawn. The source made the active and inactive calls. The rule behind the calls is not given here.

Columns and labels:
[1] = tested on: Francisella tularensis; test: Antibacterial activity against Francisella tularensis LVS after 18 to 24 hrs by Alamar blue dye-based colorimetric assay; assay type: functional
[2] = tested on: Mycobacterium tuberculosis; test: Binding affinity to Mycobacterium tuberculosis wild type FabB expressed in Mycobacterium smegmatis MC2 155 by WaterLOGSY-based competition assay
[3] = tested on: Mycobacterium tuberculosis; test: Antibacterial activity against Mycobacterium tuberculosis H37Rv after 6 days by Alamar blue dye-based colorimetric assay; assay type: functional; conditions: 144 h
Outline: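 M. tuberculosis H37Rv grown to early-mid log phase in Middlebrook 7H9 with 10% OADC and 0.05% Tween 80, added to 1:2 serial compound dilutions, and grown for 6 days at 37°C. Alamar blue then added for a further 24 h. MIC taken as the concentration preventing visible growth and Alamar blue reduction in all replicates.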

[4] = tested on: Staphylococcus aureus; test: Antibacterial activity against methicillin-sensitive Staphylococcus aureus RN4220 after 18 to 24 hrs by Alamar blue dye-based colorimetric assay; assay type: functional
Outline: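 Two-fold serial dilutions from 512 down to 0.25 μg/mL in CAMHB (microbroth dilution); incubated 37 °C for 18–24 h, then Alamar Blue added for a further 4 h. Absorbance read at 570 and 600 nm; percent growth reduction plotted against concentration, MIC90 from non-linear regression; growth and MICs confirmed by optical density.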

[5] = tested on: Staphylococcus aureus; test: Antibacterial activity against methicillin-resistant Staphylococcus aureus BAA 1762 after 18 to 24 hrs by Alamar blue dye-based colorimetric assay; assay type: functional
[6] = tested on: Yersinia pestis; test: Antibacterial activity against Yersinia pestis A1122 after 18 to 24 hrs by Alamar blue dye-based colorimetric assay; assay type: functional
[7] = target: T1, 3-oxoacyl-[acyl-carrier-protein] synthase 2 (Staphylococcus aureus, UniProt Q5TKS0); test: Binding affinity to Staphylococcus aureus wild type FabF expressed in Escherichia coli BL21 (DE3) PlysS cells by intrinsic tryptophan fluorescence quenching-based fluorimetric method
T1 sequence (Q5TKS0 whole entry): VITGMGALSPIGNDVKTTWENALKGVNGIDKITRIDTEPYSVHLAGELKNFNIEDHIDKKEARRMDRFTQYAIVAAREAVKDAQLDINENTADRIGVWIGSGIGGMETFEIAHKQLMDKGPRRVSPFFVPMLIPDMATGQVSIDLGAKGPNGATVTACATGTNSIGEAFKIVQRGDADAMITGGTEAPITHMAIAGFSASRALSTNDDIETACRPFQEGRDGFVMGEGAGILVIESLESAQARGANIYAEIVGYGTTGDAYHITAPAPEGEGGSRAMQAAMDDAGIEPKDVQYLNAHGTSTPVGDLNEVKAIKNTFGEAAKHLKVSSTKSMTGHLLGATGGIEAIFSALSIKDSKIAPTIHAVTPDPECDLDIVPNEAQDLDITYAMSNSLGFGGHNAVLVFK

[8] = tested on: Burkholderia pseudomallei; test: Antibacterial activity against Burkholderia pseudomallei after 18 to 24 hrs by Alamar blue dye-based colorimetric assay; assay type: functional
[9] = Binding affinity to Mycobacterium tuberculosis wild type FabB expressed in Mycobacterium smegmatis MC2 155 by intrinsic tryptophan fluorescence quenching-based fluorimetric method
Outline: (§1)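 Kd by quenching of intrinsic tryptophan fluorescence (excitation 280 nm, emission 337 nm). Inhibitor stocks in DMSO or buffer were titrated into 1 μM His-tag-purified enzyme in 50 mM Tris-HCl, 150 mM NaCl, 1 mM DTT, pH 8.5. mtFabB was expressed in M. smegmatis MC²155; saFabF was expressed in E. coli BL21(DE3) pLysS.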

[10] = tested on: Klebsiella pneumoniae; test: Antibacterial activity against Klebsiella pneumoniae KPC2ST258 infected in Swiss Webster mouse assessed as survival time at 100 mg/kg, sc administered 1, 12 and 24 hrs post infection measured every 12 hrs for 7 days; assay type: functional
Outline: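 K. pneumoniae KPC2ST258 was given IP as 5×10⁶ cfu in BHI broth. Drugs in saline/PEG400/ethanol (40/20/40) were injected SC at 100 mg/kg/inj at 1, 12 and 24 h post infection. Mice were checked every 12 h for 7 days, n=8–10 per group. Average survival time was compared with vehicle by one-tailed t test.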

[11] = target: 3-oxoacyl-[acyl-carrier-protein] synthase 2 (Staphylococcus aureus, UniProt Q5TKS0, C165Q); test: Binding affinity to Staphylococcus aureus FabF C165Q mutant expressed in Escherichia coli BL21 (DE3) PlysS cells by intrinsic tryptophan fluorescence quenching-based fluorimetric method; outline: as §1
[12] = tested on: Staphylococcus aureus; test: Antibacterial activity against methicillin-resistant Staphylococcus aureus BAA 1762 infected in Swiss Webster mouse assessed as increase in survival rate at 100 mg/kg, sc administered 1 and 25 hrs post infection measured twice a day for 5 days relative to vehicle-treated control; assay type: functional, organism-based
Outline: (§2)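 Mice made neutropenic with cyclophosphamide 4 days and 1 day before infection. MRSA BAA 1762 was given IP as 0.5 mL of 5×10⁷ cells/mL in BHI. Analogues in water/ethanol, or vancomycin in water, were dosed SC at 100 mg/kg/inj at 1 and 25 h post infection. Survival was checked every 12 h for 5 days, n=6–7 per group. Average survival time was compared with vehicle by one-tailed t test.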

[13] = tested on: Staphylococcus aureus; test: Antibacterial activity against methicillin-resistant Staphylococcus aureus BAA 1762 infected in sc dosed Swiss Webster mouse assessed as increase in survival rate administered 1 and 25 hrs post infection measured twice a day for 5 days; assay type: functional; conditions: BAA 1762, sc; outline: as §2
[14] = tested on: Staphylococcus aureus; test: Antibacterial activity against methicillin-resistant Staphylococcus aureus BAA 1762 infected in Swiss Webster mouse assessed as survival time at 100 mg/kg, sc administered 1 and 25 hrs post infection measured twice a day for 5 days; assay type: functional; outline: as §2

Row | SMILES | MIC90 [1] [µg/mL] | Activity [2] | MIC90 [3] [µg/mL] | MIC90 [4] [µg/mL] | MIC90 [5] [µg/mL] | MIC90 [6] [µg/mL] | Kd [7] [µM] | Activity [8] | Ki [9] [µM] | MSD [10] [days] | Kd [11] [µM] | Activity [12] | ED50 [13] [mg/kg] | MSD [14] [days]
1 | C=C/C(C)=C/[C@@]1(C)SC(=O)C=C1OCC(=O)NCCn1cc(CNC(=O)[C@H](O)C(C)(C)CO)nn1 | 159 (≈ 313 µM) | inactive | 100 (≈ 197 µM) | > 64 | > 64 |  |  |  |  |  |  |  |  | 
2 | C=C/C(C)=C/[C@@]1(C)SC(=O)C(CCCCc2ccc(Cl)cc2)=C1O | 1.7 (≈ 4.68 µM) |  | 100 (≈ 276 µM) | 64 (≈ 176 µM) | 50 (≈ 138 µM) | > 250 |  |  |  |  |  |  |  | 
3 | C=C/C(C)=C/[C@@]1(C)SC(=O)C(CCCCc2ccc(Br)cc2)=C1O | 2.2 (≈ 5.4 µM) |  | 12.5 (≈ 30.7 µM) | 32 (≈ 78.6 µM) | 50 (≈ 123 µM) | > 250 | 92 |  |  |  |  |  |  | 
4 | C=C/C(C)=C/[C@@]1(C)SC(=O)C=C1OCC(=O)NCCn1cc(CNC(=O)c2ccc(NS(=O)(=O)c3ccc(F)cc3)cc2)nn1 | > 256 | inactive | > 100 | > 64 | > 64 |  |  |  |  |  |  |  |  | 
5 | C=C/C(C)=C/[C@@]1(C)SC(=O)C(CCc2ccc(Cl)cc2)=C1O | 3.1 (≈ 9.26 µM) |  | 100 (≈ 299 µM) | 64 (≈ 191 µM) | 100 (≈ 299 µM) | > 250 |  | inactive |  |  |  |  |  | 
6 | C=C/C(C)=C/[C@@]1(C)SC(=O)C(C(=O)CCC)=C1O | 1.8 (≈ 6.76 µM) |  | 100 (≈ 375 µM) | 16 (≈ 60.1 µM) | 32 (≈ 120 µM) | > 250 |  | inactive |  |  |  |  |  | 
7 | C=C/C(C)=C/[C@@]1(C)SC(=O)C(CCCCc2ccc(F)cc2)=C1O | 3.1 (≈ 8.95 µM) |  | > 100 | > 64 | 75 (≈ 216 µM) | > 250 |  | inactive |  |  |  |  |  | 
8 | C=C/C(C)=C/[C@@]1(C)SC(=O)C=C1OCC(=O)NCCNC(=O)OC(C)(C)C | 54 (≈ 136 µM) | inactive | > 100 | > 64 | > 64 |  |  |  | > 200 |  |  |  |  | 
9 | C=C/C(C)=C/[C@@]1(C)SC(=O)C(C(C)=O)=C1O | 8.8 (≈ 36.9 µM) |  | 12.5 (≈ 52.5 µM) | 64 (≈ 269 µM) | 32 (≈ 134 µM) | > 250 | 14.2 | inactive |  | 4.6 | 11.9 | Active |  | 
10 | C=C/C(C)=C/[C@@]1(C)SC(=O)C(C(=O)C(F)(F)F)=C1O | 98.1 (≈ 336 µM) |  | 100 (≈ 342 µM) | > 64 | 64 (≈ 219 µM) | > 250 | 58.4 | inactive |  | 5.1 | 56.2 |  | 125 | 3
11 | C=C/C(C)=C/[C@@]1(C)SC(=O)C(C(=O)CCCCCCCCCCCCCCC)=C1O | 3.9 (≈ 8.97 µM) |  | 100 (≈ 230 µM) | 0.5 (≈ 1.15 µM) | 1 (≈ 2.3 µM) | > 250 | > 200 | inactive |  |  |  |  |  | 
12 | C=C/C(C)=C/[C@@]1(C)SC(=O)C(CCCCc2ccc(-c3ccccc3)cc2)=C1O | 1.9 (≈ 4.7 µM) |  | 12.5 (≈ 30.9 µM) | 16 (≈ 39.5 µM) | 25 (≈ 61.8 µM) | > 250 | 131 |  |  |  |  |  |  | 
13 | C=C/C(C)=C/[C@@]1(C)SC(=O)C(CCc2ccc(C)cc2)=C1O | 3.4 (≈ 10.8 µM) |  |  | > 64 | > 100 | > 250 |  |  |  |  |  |  |  | 
